Assay outcomes deposited in PubChem BioAssay by Johns Hopkins Ion Channel Center.
MrgX1 agonist: activates human MrgX1 receptor signaling; Q96LB2; MrgX1-HEK293 cells, Fluo-4 calcium fluorescence, agonist mode; hits give high values; B-score at 10 µM; 0.44% of 310,000 active;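 active = calcium response B-score plate-corrected fluorescence ratio at least 3 library SD, with starting fluorescence B-score inside 5 SD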
Target sequence (Q96LB2 whole entry, looked up): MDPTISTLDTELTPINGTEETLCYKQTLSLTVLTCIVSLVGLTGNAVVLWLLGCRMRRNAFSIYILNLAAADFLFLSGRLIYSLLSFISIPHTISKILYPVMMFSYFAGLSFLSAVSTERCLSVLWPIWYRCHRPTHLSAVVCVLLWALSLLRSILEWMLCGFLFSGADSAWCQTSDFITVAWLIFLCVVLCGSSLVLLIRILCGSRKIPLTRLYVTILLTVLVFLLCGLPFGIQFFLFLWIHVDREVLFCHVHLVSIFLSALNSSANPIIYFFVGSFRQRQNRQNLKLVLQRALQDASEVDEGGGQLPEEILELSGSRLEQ
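Assay system: stable human MrgX1 HEK293 cell line. Quantity: 15,000 cells per well. Schedule: cells plated overnight, dye loaded 0.5 h 37 °C, 0.5 h room temperature. Detection: Fluo-4 NW calcium-flux fluorescence, kinetic read. Read-out basis: peak-minus-minimum fluorescence over baseline, converted to B scores. Control set: positive and negative control wells on each plate.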
MrgX1 antag: antagonists of human MrgX1 receptor; Q96LB2; B-score at 10 µM; 1.3% of 310,000 active; MRGX1-HEK293 calcium flux, Fluo-4, BAM8-22 antagonism; hits give low values;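 active = calcium-response B-score plate-corrected more than 3 library SD below zero, starting fluorescence within 5 deviations, no agonist response on first addition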;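 note: peak minus trough fluorescence over baseline after final BAM8-22 challenge near maximal dose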
RGS4 act: RGS4 potentiation or activation. AID 463111. B-score at 10 µM. HEK293 M3R/inducible RGS4, carbachol calcium flux Fluo4; hits give low values. 0.92% of 310,000 active;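 active = B-score of the integrated calcium signal more than 4 SD below the library mean, with starting fluorescence not abnormally high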;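 note: negative B-score means reduced calcium response which marks RGS4 activation or potentiation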
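Assay system: Inducible-RGS4 HEK293 cells carrying M3 receptor | Schedule: Compound preincubation 20 min at room temperature before agonist | Signal: Kinetic calcium fluorescence imaging with Fluo4-AM dye, 2 µM | Read-out basis: B score from integrated fluorescence ratio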
RGS4 inh: inhibitors of human RGS4. 0.45% of 310,000 active. P49798. B-score at 10 µM. HEK293 M3R/RGS4 inducible, Fluo-4 calcium flux; hits give high values; triggered by carbachol at its EC20;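 active = B-score, a plate-corrected calcium signal, over three deviations above library mean, with baseline fluorescence within five deviations of library mean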;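 note: RGS4 expression induced by doxycycline in cells with stable M3 receptor; B-score is computed from the integrated fluorescence ratio over baseline after carbachol; higher B-score means a larger calcium signal and so more RGS4 inhibition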
Target sequence (P49798 whole entry, looked up): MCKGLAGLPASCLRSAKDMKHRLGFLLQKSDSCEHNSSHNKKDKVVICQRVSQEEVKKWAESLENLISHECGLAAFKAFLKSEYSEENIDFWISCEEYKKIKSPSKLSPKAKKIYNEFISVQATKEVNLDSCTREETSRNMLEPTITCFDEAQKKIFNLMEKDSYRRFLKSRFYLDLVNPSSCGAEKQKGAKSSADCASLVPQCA
MrgX1 allo act: allosterically activates human MrgX1 receptor signaling; 0.63% of 310,000 active; Q96LB2; AID 588675; B-score at 10 µM; MrgX1-HEK293, Fluo-4 calcium flux, FDSS; hits give high values;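 active = plate-corrected calcium response at least 3 library SD above typical, normal starting fluorescence, not activating the receptor alone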;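 note: compound read alongside a low EC10 to EC30 dose of BAM8-22 agonist; peak minus trough fluorescence over baseline measured at the second addition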
MrgX1 ant reconf: confirmation of human MrgX1 receptor antagonists. shares compounds with MrgX1 antag. MrgX1-HEK293, BAM8-22 calcium flux, Fluo-4; hits give low values. remaining BAM8-22 calcium response % of control (hits give low values), % at 10 µM. 19% of 2,300 active;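 active = remaining agonist calcium response no higher than 100% minus 3 SD of agonist-only control wells, with starting fluorescence near control levels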;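 note: agonist BAM8-22 given at a near maximal EC90 to ECmax level; peak minus minimum fluorescence divided by baseline after agonist addition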
HEK293 Ca flux: MrgX1 antagonist counter-screen hit in parental HEK293 cells | 2% of 4,000 active | fluorescence ratio F(max-min)/F0 at 10 µM | AID 624111 | Fluo-4 calcium fluorescence, FDSS | shares compounds with MrgX1 antag;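 active = duplicate-averaged calcium fluorescence ratio at least three times the standard deviation of buffer wells, a nonspecific response in parental cells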
HEK293 Ca counter: MrgX1 allosteric activator counter-screen hit in parental HEK293 cells; fluorescence ratio F(max-min)/F0 at 10 µM; parental HEK293 calcium flux, Fluo-4 fluorescence ratio; hits give high values; shares compounds with MrgX1 antag; 0.4% of 4,000 active;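 active = calcium fluorescence ratio, averaged over duplicates, at least 3 SD of the buffer-well ratio, meaning a nonspecific response in receptor-free cells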;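 note: untransfected parental HEK293 lacking MrgX1 used as counterscreen for MrgX1 allosteric activators; fluorescence change taken during the second addition on a kinetic imager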
HEK293 Ca cntr2: counter-screen for MrgX1 activators: effect in parental HEK293 cells. shares compounds with MrgX1 antag. 8.7% of 4,000 active. Fluo-4 calcium fluorescence (FDSS); hits give high values. fluorescence ratio F(max-min)/F0 at 10 µM;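 active = calcium fluorescence ratio at least three times the spread of buffer wells, meaning a non-specific response in parental cells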
Numbers without * were called inactive; i = inactive; x = no result shown. In the library only some 3.5% were active in any assay of this set; here they are far more common.

SMILES	MrgX1 agonist	MrgX1 antag	RGS4 act	RGS4 inh	MrgX1 allo act	MrgX1 ant reconf	HEK293 Ca flux	HEK293 Ca counter	HEK293 Ca cntr2
CCOC(=O)c1ccc(-n2ncc(C(=O)OCC)c2N)cc1	i	i	i	i	i	x	x	x	x
COc1cccc(N=C2NC(=O)/C(=C/c3cc([N+](=O)[O-])ccc3O)S2)c1	i	-11.1*	i	i	i	i	i	i	i
CCCNC(=O)Nc1ccc(NC(C)=O)cc1	i	i	i	i	i	x	x	x	x
CC(C)c1ccc(C(C)NC(=S)NC2CCCCC2)cc1 (centres undefined)	i	i	i	i	i	x	x	x	x
Cn1c(CCC(=O)OCC(=O)NCC(F)(F)F)nc(=O)c2ccccc21	i	-5.59*	i	i	i	i	i	i	i
NC(=O)c1ccc(Oc2ncc(C(F)(F)F)cc2Cl)cc1	i	i	i	i	i	x	x	x	x
C=CCN(c1ccccc1Cl)S(=O)(=O)c1cccc(C(=O)NCCc2ccc(OC)cc2)c1	i	i	i	i	i	x	x	x	x
NC(=O)CSc1nc2cc(Cl)ccc2c(=O)n1C1CCCCC1	i	i	i	i	i	x	x	x	x
Cc1ccc(C(=O)OCC(=O)NC2CCCC2)cc1	i	i	i	i	i	x	x	x	x
CNCCCOc1cccc(OC(C)C)c1	i	-7.29*	i	i	i	i	i	i	i
O=C(N/N=C/c1ccc(Cl)cc1)c1cc(-c2cccnc2)nc2ccccc12	i	i	i	i	i	x	x	x	x
CCOC(=O)C1C(=O)NC(N2CCN(Cc3ccccc3)CC2)=NC1c1ccccc1 (centres undefined)	i	i	i	i	i	x	x	x	x
COC(=O)c1sc(-c2ccc(C(C)(C)C)cc2)cc1NC(=O)CCC(=O)O	i	-6.61*	i	i	i	57.7%*	i	i	i
COCCN(C(=O)COC(=O)/C=C/c1cccs1)c1c(N)n(Cc2ccccc2)c(=O)[nH]c1=O	i	-11.6*	i	i	i	69.0%*	i	i	i
N#CC1=C(N)Oc2n[nH]c(-c3ccccc3)c2C12C(=O)Nc1ccccc12 (centres undefined)	i	i	i	i	i	x	x	x	x
CC(=O)N/N=c1\sc2ccccc2n1C	i	i	i	i	i	x	x	x	x
CCc1ccccc1NC(=O)CSc1nc(C)c(C)o1	i	i	i	i	i	x	x	x	x
CSc1cccc(NS(=O)(=O)c2ccc3c(c2)oc(=O)n3C)c1	i	-6.15*	i	i	i	76.2%*	i	i	i
CCOc1ncccc1C(=O)OCC(=O)NCc1ccc2c(c1)OCO2	i	-4.94*	i	i	i	i	i	i	i
Cc1ccc(CNc2oc(-c3cccs3)nc2C#N)cc1	i	-5.37*	i	i	i	i	i	i	i
Cc1cc(C)c2c(N)c(C(=O)N3CCc4ccccc4C3)sc2n1	i	i	i	i	i	x	x	x	x
CCNC(=S)N/N=C/c1ccc(OCC(=O)Nc2ccc(C)cc2)cc1	i	-10.1*	i	i	i	i	i	i	i
CCn1c(SCC(=O)Nc2nc(C)c(C)s2)nc2cccnc21	i	i	i	i	i	x	x	x	x
COc1ccccc1N1CCN(C(=O)C(F)F)CC1	i	-6.82*	i	i	i	i	i	i	i
COC(=O)C(CC(=O)c1ccc(Br)cc1)n1nc(C)cc1C (centres undefined)	i	i	i	i	i	x	x	x	x
SMILES	MrgX1 agonist	MrgX1 antag	RGS4 act	RGS4 inh	MrgX1 allo act	MrgX1 ant reconf	HEK293 Ca flux	HEK293 Ca counter	HEK293 Ca cntr2
COc1ccc(OC)c(NC(=O)Nc2cccc3ccccc23)c1	i	-4.57*	i	i	i	i	i	i	i
CCCCn1cnc2c(c(-c3ccccc3)c(-c3ccccc3)n2Cc2ccco2)c1=N	i	-14.2*	i	i	i	i	i	i	i
O=C(O)CCc1ccc(-c2cccs2)n1-c1ccc(C(=O)O)cc1	i	-4.71*	i	i	i	i	i	i	i
C=CCN1C(=O)c2cccc3c(N4CCCCC4)ccc(c23)C1=O	i	i	i	i	i	x	x	x	x
Nc1c(S(=O)(=O)c2cccs2)c2nc3ccccc3nc2n1CC1CCCO1 (centres undefined)	i	-7.03*	x	x	i	i	i	i	i
CC(C)Oc1ccc2c(c1)OC(c1ccccc1)(C(F)(F)F)NC2=O (centres undefined)	i	-5.77*	i	i	i	i	i	i	i
CCN(CC(=O)NCc1ccc(F)cc1)C(=O)c1ccc(C(=O)c2ccccc2)cc1	i	i	i	i	i	x	x	x	x
O=C(Nc1ccon1)c1ccc(Cl)s1	i	i	i	i	i	x	x	x	x
CC(C)(C)n1nnnc1C(c1ccccc1F)N(Cc1ccco1)CC1CCCO1 (centres undefined)	i	i	i	i	i	x	x	x	x
c1ccc(CSc2nnc(-c3cccs3)n2Cc2ccco2)cc1	i	-5.75*	i	i	i	82.7%*	i	i	i
CCOC(=O)C(Cc1ccccc1)C(=O)Nc1cccc2ccccc12 (centres undefined)	i	i	i	i	i	x	x	x	x
Cc1cccc(C)c1NC(=O)CSc1ncnc2nc[nH]c12	i	-4.72*	i	i	i	i	i	i	i
CCCn1c(N)c(NCCN2CCOCC2)c(=O)[nH]c1=O	i	-5.88*	i	i	i	i	i	i	i
CCCCC(=O)Oc1c(S(=O)(=O)c2ccc(C)cc2)c(C)nn1C(C)(C)C	i	-5.18*	i	i	i	i	i	i	i
